Yeast growth inh: growth inhibitors of yeast BB579 in restrictive medium, primary screen, yeast lifespan-shortening project, S. cerevisiae | OD615, 48 h | inhibition, % at 10 µM | hit rate 0.51% among 140,000;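 active means inhibition above a set limit, 3 SD over the mean compound inhibition, cut at about 44% in these data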
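Detection: OD615 turbidity measurement; Material: Saccharomyces cerevisiae DeaD strain BB579, replicative lifespan model yeast; Timing: 48 h exposure, 30 °C; Doses: single 10 µM dose; Medium: CSMM-D restrictive synthetic medium containing dextrose (glucose); Controls: amphotericin B at 10 µg/mL as positive control.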
RAM network inh: inhibitors of the yeast RAM network, primary screen, dse1pr::URA3 reporter, 5-FOA selection | S. cerevisiae dse1pr::URA3 reporter, 5-FOA growth OD615, 2 d; analog-sensitive cbk1-as2 kinase mutant strain | inhibition, % at 50 µM | hit rate 1.8% among 190,000;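 active means inhibition above a set limit, 3 SD over mean compound inhibition, cut at about 8.4% in these data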;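 further: inhibition rescues growth on 5-FOA so higher OD means more RAM inhibition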
Measles CPE: compounds protecting cells from measles virus cytopathic effect, primary screen, measles RdRp inhibitor project, single point, MLSMR library, absorbance; Measles virus-infected cells, CPE protection; protection (pct of control), % at 4 µM; hit rate 1.5% among 140,000; in the data active means protection mostly above about 24%, no sharp cut-off; inactive means mostly below about 26%
Yeast lifespan up: compounds extending yeast replicative lifespan, primary screen, S. cerevisiae, OD615 | S. cerevisiae growth with nicotinamide; deaD strain in restrictive glucose medium | hit rate 0.68% among 130,000 | inhibition of the nicotinamide effect, % at 10 µM | AID 775, 2007;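 active means inhibition above a set limit, placed 3 SD over the median of all compounds, cut at about 26% in these data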
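Assay system: engineered S. cerevisiae DeaD replicative-lifespan strain, galactose-grown log-phase cells; Buffer or medium: CSMM-D glucose medium, restrictive; Probe or stimulus: nicotinamide 1.5 mM; Compound: single dose 10 µM compound, 0.25% DMSO; Schedule: 4 h preincubation then 48 h treatment at 30 °C; Technique: OD615 measurement.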
WT yeast gro inh: growth inhibition of WT strain, primary screen, mitochondrial fusion inhibitor project, WT and mutant strains, chemical genetic; inhibition, % at 10 µM; mitochondrial fusion phenotypic screen; AID 1362, 2008; hit rate 2.1% among 190,000; in the data active means inhibition above about 58%; tested in S. cerevisiae
hDAT+cocaine: changed hDAT dopamine uptake under cocaine IC80, either direction, primary screen, cocaine antagonist project, cell-based, LLC-PK1 hDAT, [14C]-dopamine uptake, MLSMR. hit rate 1.3% among 110,000. Sodium-dependent dopamine transporter (Homo sapiens), Q01959. AID 449768, 2010. LLC-PK1 hDAT cells, [14C]-dopamine uptake with cocaine IC80; actives deviate in either direction. B-score at 10 µM;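 active means Z score or B-score, a plate-position-corrected score, falls beyond the plate's 99.7% confidence bounds, in either direction; inactive means both scores lie inside the 99.7% bounds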
Target sequence (Q01959 whole entry, looked up): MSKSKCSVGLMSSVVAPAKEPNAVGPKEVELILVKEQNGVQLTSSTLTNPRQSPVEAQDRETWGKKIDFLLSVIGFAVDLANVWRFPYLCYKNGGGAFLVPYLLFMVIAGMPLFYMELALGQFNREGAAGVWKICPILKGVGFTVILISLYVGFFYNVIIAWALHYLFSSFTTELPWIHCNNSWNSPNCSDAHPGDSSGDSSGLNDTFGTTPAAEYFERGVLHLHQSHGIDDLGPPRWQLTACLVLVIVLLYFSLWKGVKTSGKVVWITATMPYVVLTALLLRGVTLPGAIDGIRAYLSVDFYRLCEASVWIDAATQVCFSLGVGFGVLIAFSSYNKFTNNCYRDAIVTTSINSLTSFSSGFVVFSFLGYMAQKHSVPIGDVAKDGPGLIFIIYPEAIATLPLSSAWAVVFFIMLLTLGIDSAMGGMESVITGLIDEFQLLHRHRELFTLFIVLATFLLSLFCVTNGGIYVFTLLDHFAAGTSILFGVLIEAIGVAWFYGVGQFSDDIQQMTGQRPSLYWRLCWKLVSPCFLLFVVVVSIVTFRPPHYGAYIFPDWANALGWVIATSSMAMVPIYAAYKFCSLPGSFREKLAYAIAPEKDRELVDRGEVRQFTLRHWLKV
Of the large screens only hits and unclear results are named; the others gave an inactive call. The list is not random: actives were taken first. Their share in the collection is about 6.1%.

CCCC(O)(c1ccc(Cl)cc1)C(CN1CCOCC1)c1ccccc1 (stereo unspecified)	hDAT+cocaine -2.8
Cc1ccc(NC(=O)CCC(=O)OCC(=O)c2ccc(Oc3ccc([N+](=O)[O-])cc3)cc2)cc1C	RAM network inh 10.6, WT yeast gro inh 66.5 (no result: hDAT+cocaine)
CCCCN(CC)Cc1ccc(CNC(=O)Nc2ccc(F)cc2)o1	hDAT+cocaine -5.5 (no result: WT yeast gro inh)
C/C(CCC(C)C)=N\Nc1cc(C)c2ccccc2n1	none (no result: Yeast growth inh, Measles CPE, Yeast lifespan up, hDAT+cocaine)
CCCc1oc(C(=O)O)cc1CN1CCOCC1	Measles CPE 34
Cc1cc(/C=C(\C#N)C(=O)OCC(=O)Nc2ccc(OC(F)F)cc2)c(C)n1CC(C)C	none (no result: hDAT+cocaine)
Nn1c(SCC(=O)NC2CCCc3ccccc32)nnc1-c1ccc(Cl)cc1Cl (stereo unspecified)	none (no result: hDAT+cocaine)
c1ccc(N(c2ccccc2)c2nc(N3CCCC3)nc(-n3ccnc3)n2)cc1	WT yeast gro inh 78 (no result: Measles CPE, hDAT+cocaine)
NC1=NC(=O)C2(COC(c3cccnc3)OC2)S1 (stereo unspecified)	none (no result: Yeast growth inh, Measles CPE, Yeast lifespan up, hDAT+cocaine)
Cc1ccc(/C=c2\sc3nc(-c4cccs4)nn3c2=O)o1	RAM network inh 9.0
COc1ccc(-c2cc(C(=O)Nc3nc4c(C)cccc4s3)c3ccccc3n2)cc1OC	RAM network inh 8.6
CCCn1c(/C=N/Nc2nc3ccccc3[nH]2)nc2ccccc21	WT yeast gro inh 58 (no result: hDAT+cocaine)
O=C(Oc1c(Cl)cc(Cl)c2cccnc12)c1cccs1	Yeast growth inh 98.9, WT yeast gro inh 59.8 (no result: Yeast lifespan up)
O=C(NCc1ccc2c(c1)OCO2)c1ccc(NS(=O)(=O)c2ccc3c(c2)OCCO3)cc1	RAM network inh 8.5
CCNS(=O)(=O)c1cccc(C(=O)c2c(C)cc3ccccn23)c1	none (no result: hDAT+cocaine)
C[C@H]1CC[C@H]2C(=O)N3[C@H](c4cccc(N5CCCC5=O)c4)[C@@H](C)CC[C@H]3C(=O)N2[C@@H]1c1cccc(N2CCCC2=O)c1	none (no result: hDAT+cocaine)
CN(C)S(=O)(=O)c1cccc(N=c2scc(-c3ccc4c(c3)NC(=O)CO4)n2CC2CCCO2)c1 (stereo unspecified)	none (no result: hDAT+cocaine)
COc1ccc(CNC(=O)CN(c2ccc(OC)cc2)S(=O)(=O)c2c(C)nn(C)c2C)cc1	none (no result: hDAT+cocaine)
Cc1ccccc1CSCCNC(=O)c1ccccc1	none (no result: hDAT+cocaine)
Cc1ccc2cc(CCNS(=O)(=O)c3ccc(F)cc3)c(=O)[nH]c2c1	none
Cc1noc(C)c1-c1ccc2nc[nH]c(=O)c2c1	none (no result: Yeast growth inh, RAM network inh, Measles CPE, Yeast lifespan up, WT yeast gro inh)
C/C(CC(=O)Nc1ccc2c(c1)OCCO2)=N\NC(=O)c1ccccn1	none (no result: Yeast growth inh, Measles CPE, Yeast lifespan up, hDAT+cocaine)
CCCCOC(=O)c1ccc(NC(=O)c2ccccc2OC)cc1	WT yeast gro inh 64.5 (no result: hDAT+cocaine)
CCO[C@H]1OC(C(=O)N2CCOCC2)=C[C@@H](C)[C@@H]1CCCO	none (no result: Yeast growth inh, Measles CPE, Yeast lifespan up)
COc1ccc(S(=O)(=O)N[C@@H](C)C(=O)OCC(=O)Nc2cc3oc4ccccc4c3cc2OC)cc1	RAM network inh 9.6 (no result: hDAT+cocaine)
COc1cc2c(cc1NC(=O)CSc1nc3ccccc3[nH]1)oc1ccccc12	WT yeast gro inh 64.1 (no result: hDAT+cocaine)
COc1ccc(Br)cc1CN(C)CC(=O)Nc1ccccc1Cl	WT yeast gro inh 67.1 (no result: hDAT+cocaine)
COC(=O)c1ccccc1NC(=O)c1sc(=S)n(C)c1N	hDAT+cocaine 5.98
Cc1cccc2sc(NNC(=O)c3cc(-c4cccs4)nc4ccccc34)nc12	WT yeast gro inh 59.0 (no result: hDAT+cocaine)
CSc1nncn1/N=C/c1ccc2c(c1)OCO2	WT yeast gro inh 64
CCS(=O)(=O)NCc1ccc2[nH]c3c(c2c1)CCCC3	none
CC(C)(C)NC(=O)c1ccc2nsnc2c1	none (no result: hDAT+cocaine)
CCc1ccccc1NC(=O)/C(=C/c1ccco1)c1ccccc1	WT yeast gro inh 59.1
O=[N+]([O-])c1cc(Cc2ccccc2)cc(C=Nc2ccc(N3CCOCC3)cc2)c1O	Yeast growth inh 99.6 (no result: hDAT+cocaine)
COc1ccc(/C=C/c2ccccc2)cc1[C@H]1[C@H]2C=CC[C@@H](C)[C@@H]2C(=O)N1Cc1ccccc1	none (no result: Yeast growth inh, RAM network inh, Measles CPE, Yeast lifespan up, WT yeast gro inh)

Screens: PubChem BioAssay, several laboratories
